The record followed here is ChEMBL document CHEMBL1154778, “Synthesis and biological evaluation of C-5 methyl substituted 4-arylthio and 4-aryloxy-3-Iodopyridin-2(1H)-one type anti-HIV agents” (J Med Chem, 2009).

The subject of test [1] is Human immunodeficiency virus 1. Briefly: Antiviral activity against HIV1 HXB2 harboring 106A mutant reverse transcriptase infected in human MT4 cells after 5 days by MTT assay. It counts as functional, organism-based. The following applies: Human immunodeficiency virus 1, HXB2, MT4, 120 h. The method in brief:
(§1)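 Mutant viruses were made by recombining the mutant PR-RT sequence into a PR-RT-deleted HIV-1 HXB2 proviral clone. MT4 cells were grown in RPMI 1640 with 10% FCS and antibiotics. Virus at 200 CCID50/well and 30000 cells/well were incubated with varied compound concentrations for 5 days at 37 °C, 5% CO2. MTT viability gave IC50, the concentration giving 50% infection versus the drug-free control.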
A general note: Tetrazolium assays rely on reduction of a dye to a coloured formazan, in cell work by metabolically active cells.

The nature of test [2]: Selectivity index, ratio of CC50 for human MT4 cells to IC50 for HIV-1 LAI harboring wild type reverse transcriptase infected in human MT4 cells. The test is classed as functional. The method in brief: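 Cytotoxicity was measured in mock-infected MT4 cultures (30000 cells/well) given the same compound concentration range, run in parallel with the infected cultures for 5 days at 37 °C, 5% CO2, with MTT viability. CC50 was the concentration reducing viability by 50% versus the drug-free control. SI was CC50 divided by IC50 against HIV-1 LAI.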

Test [3] concerns Human immunodeficiency virus 1. Briefly: Antiviral activity against HIV1 HXB2 harboring 100I mutant reverse transcriptase infected in human MT4 cells after 5 days by MTT assay. The test is classed as functional, organism-based. The following applies: Human immunodeficiency virus 1, HXB2, MT4, 120 h. Put shortly:
as §1

Test [4] has as its system Human immunodeficiency virus 1. Briefly: Ratio of efavirenz IC50 to compound IC50 for HIV1 HXB2 harboring Y188L mutant reverse transcriptase infected in human MT4 cells. It counts as functional.
Test [5] has as its system Human immunodeficiency virus 1. Briefly: Antiviral activity against HIV1 HXB2 harboring 101E and K103N mutant reverse transcriptase infected in human MT4 cells after 5 days by MTT assay. The test is classed as functional, organism-based. The following applies: Human immunodeficiency virus 1, HXB2, MT4, 120 h. The method in brief:
as §1

Test [6] relates to Human immunodeficiency virus 1. Briefly: Antiviral activity against HIV1 HXB2 harboring 179E mutant reverse transcriptase infected in human MT4 cells after 5 days by MTT assay. It counts as functional, organism-based. The following applies: Human immunodeficiency virus 1, HXB2, MT4, 120 h. The method in brief:
as §1

Test [7] relates to Human immunodeficiency virus 1. In words: Antiviral activity against HIV1 HXB2 harboring 138K mutant reverse transcriptase infected in human MT4 cells after 5 days by MTT assay. The test is classed as functional, organism-based. The settings on record: Human immunodeficiency virus 1, HXB2, MT4, 120 h. The method in brief:
as §1

The test system of test [8] is Human immunodeficiency virus 1. Briefly: Ratio of compound IC50 to efavirenz IC50 for HIV1 HXB2 harboring Y181C mutant reverse transcriptase infected in human MT4 cells. The test is classed as functional.
Test [9] concerns Human immunodeficiency virus 1. In words: Antiviral activity against HIV1 HXB2 harboring 227L and 106A mutant reverse transcriptase infected in human MT4 cells after 5 days by MTT assay. It counts as functional, organism-based. The settings on record: Human immunodeficiency virus 1, HXB2, MT4, 120 h. The method in brief:
as §1

Test [10] has as its system Human immunodeficiency virus 1. In words: Antiviral activity against HIV1 HXB2 harboring 190S mutant reverse transcriptase infected in human MT4 cells after 5 days by MTT assay. It counts as functional, organism-based. The following applies: Human immunodeficiency virus 1, HXB2, MT4, 120 h. The method in brief: as §1
The subject of test [11] is Human immunodeficiency virus 1. Briefly: Antiviral activity against HIV1 HXB2 harboring 227C mutant reverse transcriptase infected in human MT4 cells after 5 days by MTT assay. The settings on record: Human immunodeficiency virus 1, HXB2, MT4, 120 h. It counts as functional, organism-based. Put shortly: as §1
Test [12] has as its system Human immunodeficiency virus 1. Briefly: Ratio of efavirenz IC50 to compound IC50 for HIV1 HXB2 harboring K103N mutant reverse transcriptase infected in human MT4 cells. It counts as functional.
The subject of test [13] is Human immunodeficiency virus 1. Briefly: Antiviral activity against HIV1 HXB2 harboring 101E mutant reverse transcriptase infected in human MT4 cells after 5 days by MTT assay. The settings on record: Human immunodeficiency virus 1, HXB2, MT4, 120 h. The test is classed as functional, organism-based. The method in brief: as §1

Take `CCc1c(C)[nH]c(=O)c(I)c1Oc1cc(C)cc(C)c1`: the IC50 in test [1] was 5.01 nM; in [3], 6.31 nM; in test [5], 15.8 nM; in test [6], 1.99 nM; in [7], 3.98 nM; in test [9], 398 nM. The 50% inhibitory concentration (IC50) came to 1.99 nM in [10], 63.1 nM in test [11] and 6.31 nM in [13]. In addition, in test [2], the “Ratio CC50/IC50” value is on record as 9000. The “Ratio IC50” value came to 3 in [4], 10 in test [8] and 10 in [12].

In general, IC50 refers to the concentration needed to halve the response being measured. Higher therefore signals lower potency.
